{
  "source": "ChEMBL document CHEMBL1275447",
  "about": "(Antimicrob Agents Chemother, 2008)",
  "key": {"Pseudomonas aeruginosa [1]": {"system": "Pseudomonas aeruginosa", "experiment": "Antibacterial activity against Pseudomonas aeruginosa isolate 1029 by microdilution method", "assay_type": "functional"}, "Pseudomonas aeruginosa [2]": {"system": "Pseudomonas aeruginosa", "experiment": "Antibacterial activity against Pseudomonas aeruginosa isolate 886 by microdilution method", "assay_type": "functional"}, "Pseudomonas aeruginosa [3]": {"system": "Pseudomonas aeruginosa", "experiment": "Antibacterial activity against Pseudomonas aeruginosa isolate 1050 by microdilution method", "assay_type": "functional", "procedure,_shortened": "(§1)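 CLSI broth microdilution in cation-adjusted Mueller-Hinton broth (20–25 mg/liter Ca, 10–12.5 mg/liter Mg). Standard inoculum 10⁵ CFU/ml, incubated in ambient air. Clinical hospital isolates.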"}, "Pseudomonas aeruginosa [4]": {"system": "Pseudomonas aeruginosa", "experiment": "Antibacterial activity against Pseudomonas aeruginosa isolate 1060 by microdilution method", "assay_type": "functional", "procedure,_shortened": "as §1"}, "Pseudomonas aeruginosa [5]": {"system": "Pseudomonas aeruginosa", "experiment": "Antibacterial activity against Pseudomonas aeruginosa isolate 927 by microdilution method", "assay_type": "functional"}, "[6]": {"experiment": "fT>MIC in human infected with Pseudomonas aeruginosa isolate 1052 at 500 mg administered as 1 hr infusion", "assay_type": "functional"}, "[7]": {"experiment": "fT>MIC in human infected with Pseudomonas aeruginosa isolate 1058 at 500 mg administered as 1 hr infusion", "assay_type": "functional"}, "[8]": {"experiment": "fT>MIC in human infected with Pseudomonas aeruginosa isolate 944 at 500 mg administered as 1 hr infusion", "assay_type": "functional"}, "[9]": {"experiment": "fT>MIC in human infected with Pseudomonas aeruginosa isolate 1050 at 500 mg administered as 1 hr infusion", "assay_type": "functional"}, "[10]": {"experiment": "fT>MIC in human infected with Pseudomonas aeruginosa isolate 927 at 500 mg administered as 1 hr infusion", "assay_type": "functional"}, "[11]": {"experiment": "fT>MIC in human infected with Pseudomonas aeruginosa isolate 1055 at 500 mg administered as 4 hr infusion", "assay_type": "functional"}, "[12]": {"experiment": "fT>MIC in human infected with Pseudomonas aeruginosa isolate 935 at 500 mg administered as 4 hr infusion", "assay_type": "functional"}, "[13]": {"experiment": "fT>MIC in human infected with Pseudomonas aeruginosa isolate 906 at 500 mg administered as 4 hr infusion", "assay_type": "functional"}, "[14]": {"experiment": "fT>MIC in human infected with Pseudomonas aeruginosa isolate 931 at 500 mg administered as 4 hr infusion", "assay_type": "functional"}, "[15]": {"experiment": "fT>MIC in neutropenic mouse infected with Pseudomonas aeruginosa isolate 1062 at 500 mg administered as 1 hr infusion", "assay_type": "functional", "procedure,_shortened": "(§2)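 Free-drug time above MIC simulated from one-compartment mouse serum PK (25.2% protein binding). The mice were cyclophosphamide-neutropenic and uranyl nitrate-renally impaired. Regimen was subcutaneous 10, 15, 2.5, 1.25, 0.5, 0.25 mg/kg at 0, 0.5, 2.5, 4, 5.5, 7 h, repeated every 8 h over 24 h.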"}, "[16]": {"experiment": "fT>MIC in neutropenic mouse infected with Pseudomonas aeruginosa isolate 1082 at 500 mg administered as 1 hr infusion", "assay_type": "functional", "procedure,_shortened": "as §2"}, "[17]": {"experiment": "fT>MIC in neutropenic mouse infected with Pseudomonas aeruginosa isolate 1055 at 500 mg administered as 4 hr infusion", "assay_type": "functional", "procedure,_shortened": "(§3)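 Mouse fT>MIC was modelled with first-order one-compartment serum PK and 25.2% binding. Mice were neutropenic (cyclophosphamide) with uranyl nitrate renal impairment. Subcutaneous doses were 5.5, 2.25, 4.5, 4.5, 4.5, 4.5, 0.75, 0.375 mg/kg at 0, 0.5, 1.5, 2.5, 3.5, 4.5, 6, 7.5 h per 8-h interval over 24 h.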"}, "[18]": {"experiment": "fT>MIC in neutropenic mouse infected with Pseudomonas aeruginosa isolate 935 at 500 mg administered as 4 hr infusion", "assay_type": "functional", "procedure,_shortened": "as §3"}, "[19]": {"experiment": "fT>MIC in neutropenic mouse infected with Pseudomonas aeruginosa isolate 1060 at 500 mg administered as 4 hr infusion", "assay_type": "functional", "procedure,_shortened": "as §3"}, "[20]": {"experiment": "Cmax in Pseudomonas aeruginosa ATCC 27853 infected neutropenic ICR mouse at 10 mg/kg, sc administered as single dose 2 hrs postinfection by HPLC", "assay_type": "ADME, organism-based", "set-up": "dose 10 mg/kg, route subcutaneous", "details": "in vivo", "procedure,_shortened": "(§4)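 Neutropenic mice (cyclophosphamide ip 150 and 100 mg/kg, 4 and 1 days before inoculation) with uranyl nitrate 5 mg/kg ip 3 days before, for renal impairment. Thigh infection with ATCC 27853 at 10⁶ CFU/ml, 0.1 ml per thigh. Single sc doses 2 h later. Intracardiac blood from 6–12 mice per time point, eight time points over 4 h. Serum assayed by HPLC (linear 0.5–40 μg/ml). One-compartment first-order fit.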"}, "[21]": {"experiment": "Cmax in Pseudomonas aeruginosa ATCC 27853 infected neutropenic ICR mouse at 150 mg/kg, sc administered as single dose 2 hrs postinfection by HPLC", "assay_type": "ADME, organism-based", "set-up": "dose 150 mg/kg, route subcutaneous", "details": "in vivo", "procedure,_shortened": "as §4"}, "[22]": {"experiment": "Tmax in Pseudomonas aeruginosa ATCC 27853 infected neutropenic ICR mouse at 10 mg/kg, sc administered as single dose 2 hrs postinfection by HPLC", "assay_type": "ADME, organism-based", "set-up": "dose 10 mg/kg, route subcutaneous", "details": "in vivo", "procedure,_shortened": "as §4"}, "[23]": {"experiment": "AUC (0 to 24 hrs) in Pseudomonas aeruginosa ATCC 27853 infected neutropenic ICR mouse at 50 mg/kg, sc administered as single dose 2 hrs postinfection", "assay_type": "ADME, organism-based", "set-up": "time < 24 hr, dose 50 mg/kg, route subcutaneous", "details": "plasma", "procedure,_shortened": "as §4"}, "[24]": {"experiment": "Elimination rate constant in Pseudomonas aeruginosa ATCC 27853 infected neutropenic ICR mouse at 50 mg/kg, sc administered as single dose 2 hrs postinfection", "assay_type": "ADME, organism-based", "set-up": "dose 50 mg/kg, route subcutaneous", "details": "in vivo", "procedure,_shortened": "as §4"}, "Pseudomonas aeruginosa [25]": {"system": "Pseudomonas aeruginosa", "experiment": "Antibacterial activity against Pseudomonas aeruginosa isolate 1060 by fractionation study", "assay_type": "functional"}, "Pseudomonas aeruginosa [26]": {"system": "Pseudomonas aeruginosa", "experiment": "Antibacterial activity against Pseudomonas aeruginosa at 2 times MIC", "assay_type": "functional, organism-based", "procedure,_shortened": "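Time-kill in cation-adjusted Mueller-Hinton broth. Inoculum from overnight culture set to 0.5 McFarland, final 10⁶ CFU/ml, 37°C in ambient air for 24 h. 1×, 2× and 7× MIC plus drug-free controls. Samples taken at 0, 2, 4, 6, 12 and 24 h and plated on sheep blood agar. Detection limit 10² CFU/ml.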"}},
  "note": "The source made the active and inactive calls. The rule behind the calls is not given here.",
  "data": [
    {"molecule": "C[C@@H](O)[C@H]1C(=O)N2C(C(=O)O)=C(S[C@@H]3CN[C@H](CNS(N)(=O)=O)C3)[C@H](C)[C@H]12", "note": "[DORIPENEM]", "values": [
      {"measurement": "MIC", "setting": "Pseudomonas aeruginosa [1]", "value": 0.125, "unit": "µg/mL"},
      {"measurement": "MIC", "setting": "Pseudomonas aeruginosa [2]", "value": 0.25, "unit": "µg/mL"},
      {"measurement": "MIC", "setting": "Pseudomonas aeruginosa [3]", "value": 4, "unit": "µg/mL"},
      {"measurement": "MIC", "setting": "Pseudomonas aeruginosa [4]", "value": 4, "unit": "µg/mL"},
      {"measurement": "MIC", "setting": "Pseudomonas aeruginosa [5]", "value": 16, "unit": "µg/mL"},
      {"measurement": "fT>MIC", "setting": "[6]", "value": 55, "unit": "%"},
      {"measurement": "fT>MIC", "setting": "[7]", "value": 40, "unit": "%"},
      {"measurement": "fT>MIC", "setting": "[8]", "value": 27.5, "unit": "%"},
      {"measurement": "fT>MIC", "setting": "[9]", "value": 27.5, "unit": "%"},
      {"measurement": "fT>MIC", "setting": "[10]", "value": 7.5, "unit": "%"},
      {"measurement": "fT>MIC", "setting": "[11]", "value": 95, "unit": "%"},
      {"measurement": "fT>MIC", "setting": "[12]", "value": 80, "unit": "%"},
      {"measurement": "fT>MIC", "setting": "[13]", "value": 65, "unit": "%"},
      {"measurement": "fT>MIC", "setting": "[14]", "value": 55, "unit": "%"},
      {"measurement": "fT>MIC", "setting": "[15]", "value": 75, "unit": "%"},
      {"measurement": "fT>MIC", "setting": "[16]", "value": 55, "unit": "%"},
      {"measurement": "fT>MIC", "setting": "[17]", "value": 95, "unit": "%"},
      {"measurement": "fT>MIC", "setting": "[18]", "value": 82.5, "unit": "%"},
      {"measurement": "fT>MIC", "setting": "[19]", "value": 52.5, "unit": "%"},
      {"measurement": "Cmax", "setting": "[20]", "value": 16.3, "unit": "µg/mL"},
      {"measurement": "Cmax", "setting": "[21]", "value": 194, "unit": "µg/mL"},
      {"measurement": "Tmax", "setting": "[22]", "value": 15, "unit": "min"},
      {"measurement": "AUC(0-t) at 24 h", "setting": "[23]", "value": 62400, "unit": "ng·h/mL"},
      {"measurement": "k el at 2 h", "setting": "[24]", "value": 0.000567, "unit": "s⁻¹"},
      {"measurement": "MIC", "setting": "Pseudomonas aeruginosa [25]", "value": 2.75, "unit": "µg/mL"},
      {"measurement": "Activity", "setting": "Pseudomonas aeruginosa [26]", "value": "inactive"}
    ]}
  ]
}
